Activity calls are given as the source filed them. No cut-off for these calls is given here.
Molecular target: T1, P2X purinoceptor 7 (Homo sapiens, UniProt Q99572)
T1 sequence (Q99572 whole entry): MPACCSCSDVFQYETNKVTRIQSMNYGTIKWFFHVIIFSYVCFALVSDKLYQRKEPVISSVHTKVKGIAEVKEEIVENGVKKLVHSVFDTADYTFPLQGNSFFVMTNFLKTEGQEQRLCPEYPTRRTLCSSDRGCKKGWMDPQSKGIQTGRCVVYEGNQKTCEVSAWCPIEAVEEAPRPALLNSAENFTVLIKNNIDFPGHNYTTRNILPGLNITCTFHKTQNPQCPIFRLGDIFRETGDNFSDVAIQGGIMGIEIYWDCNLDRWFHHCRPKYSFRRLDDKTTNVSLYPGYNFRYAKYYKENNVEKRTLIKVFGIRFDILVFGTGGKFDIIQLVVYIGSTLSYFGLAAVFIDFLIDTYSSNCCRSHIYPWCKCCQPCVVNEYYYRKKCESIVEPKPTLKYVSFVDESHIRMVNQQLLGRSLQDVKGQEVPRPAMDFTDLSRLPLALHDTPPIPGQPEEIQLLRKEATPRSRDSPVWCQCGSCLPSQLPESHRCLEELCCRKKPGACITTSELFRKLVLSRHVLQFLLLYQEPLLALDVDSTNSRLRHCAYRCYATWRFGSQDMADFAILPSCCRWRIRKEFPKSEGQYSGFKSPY
Assay: Antagonist activity at recombinant human P2X7 receptor expressed in HEK293 cells assessed as inhibition of BzATP-induced intracellular ethidium bromide uptake after 2 hrs by fluorescence assay
Format: cell-based
Settings: not given
How it was run: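 Human HEK293 cells stably expressing recombinant human P2X7; ethidium accumulation stimulated by BzATP was measured.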

Row | Structure (SMILES) | IC50
1 | O=C1NC(=O)N(C2CCN(C(=O)CC34CC5CC(CC(C5)C3)C4)CC2)C1Cc1ccc(OS(=O)(=O)c2cccc3cnccc23)cc1 (racemic) | 84 nM
2 | O=C1NC(=O)N(C2CCN(C(=O)C34CC5CC(CC(Br)(C5)C3)C4)CC2)C1Cc1ccc(OS(=O)(=O)c2cccc3cnccc23)cc1 (racemic) | 30 nM
3 | CC12CC3CC(C)(C1)CC(C(=O)N1CCC(N4C(=O)NC(=O)C4Cc4ccc(OS(=O)(=O)c5cccc6cnccc56)cc4)CC1)(C3)C2 (racemic) | 99 nM
4 | O=C1NC(=O)N(C2CCN(C(=O)C34CC5CC(CC3C5)C4)CC2)C1Cc1ccc(OS(=O)(=O)c2cccc3cnccc23)cc1 (racemic) | 69 nM
5 | O=C1NC(=O)N(C2CCN(C(=O)CC3CC4CCC3C4)CC2)C1Cc1ccc(OS(=O)(=O)c2cccc3cnccc23)cc1 (racemic) | 109 nM
6 | O=C1NC(=O)N(C2CCN(C(=O)c3ccccc3Cl)CC2)C1Cc1ccc(OS(=O)(=O)c2cccc3cnccc23)cc1 (racemic) | 666 nM

Results, then the compound that gave them:

Row | IC50 | Structure (SMILES)
7 | 3760 nM | COc1ccc(C(=O)N2CCC(N3C(=O)NC(=O)C3Cc3ccc(OS(=O)(=O)c4cccc5cnccc45)cc3)CC2)cc1OC (racemic)
8 | 220 nM | O=C1NC(=O)N(C2CCN(C(=O)c3cccc(Cl)c3)CC2)C1Cc1ccc(OS(=O)(=O)c2cccc3cnccc23)cc1 (racemic)
9 | 133 nM | O=C1NC(=O)N(C2CCN(C(=O)c3ccc(Cl)cc3)CC2)C1Cc1ccc(OS(=O)(=O)c2cccc3cnccc23)cc1 (racemic)
10 | 913 nM | O=C1NC(=O)N(C2CCN(C(=O)c3ccc(F)cc3)CC2)C1Cc1ccc(OS(=O)(=O)c2cccc3cnccc23)cc1 (racemic)
11 | 217 nM | O=C1NC(=O)N(C2CCN(C(=O)c3ccc(F)c(F)c3)CC2)C1Cc1ccc(OS(=O)(=O)c2cccc3cnccc23)cc1 (racemic)
12 | 73 nM | O=C1NC(=O)N(C2CCN(C(=O)c3ccc(Cl)c(Cl)c3)CC2)C1Cc1ccc(OS(=O)(=O)c2cccc3cnccc23)cc1 (racemic)
13 | 423 nM | O=C1NC(=O)N(C2CCN(C(=O)c3ccc(Cl)cc3F)CC2)C1Cc1ccc(OS(=O)(=O)c2cccc3cnccc23)cc1 (racemic)
14 | 542 nM | CN1C(=O)C(Cc2ccc(OS(=O)(=O)c3cccc4cnccc34)cc2)N(C2CCN(C(=O)c3ccc(Cl)c(C(F)(F)F)c3)CC2)C1=O (racemic)
15 | 847 nM | CCN1C(=O)C(Cc2ccc(OS(=O)(=O)c3cccc4cnccc34)cc2)N(C2CCN(C(=O)c3ccc(Cl)c(C(F)(F)F)c3)CC2)C1=O (racemic)
16 | 1670 nM | CCCN1C(=O)C(Cc2ccc(OS(=O)(=O)c3cccc4cnccc34)cc2)N(C2CCN(C(=O)c3ccc(Cl)c(C(F)(F)F)c3)CC2)C1=O (racemic)
17 | 3240 nM | CC(C)N1C(=O)C(Cc2ccc(OS(=O)(=O)c3cccc4cnccc34)cc2)N(C2CCN(C(=O)c3ccc(Cl)c(C(F)(F)F)c3)CC2)C1=O (racemic)
18 | 54 nM | O=C1NC(=O)N(C2CCN(C(=O)c3ccc(Cl)c(C(F)(F)F)c3)CC2)C1Cc1ccc(OS(=O)(=O)c2cccc3cnccc23)cc1 (single isomer, unassigned; (-))
19 | 168 nM | O=C1NC(=O)N(C2CCN(C(=O)c3ccc(Cl)c(C(F)(F)F)c3)CC2)C1Cc1ccc(OS(=O)(=O)c2cccc3cnccc23)cc1 (stereo in doubt; (+)-21w)

Molecular target: T2, P2X purinoceptor 7 (Homo sapiens) (UniProt Q99572)
T2 sequence (whole entry): T1 sequence (Q99572 whole entry)
Assay: Antagonist activity at recombinant human P2X7 receptor expressed in HEK293 cells assessed as inhibition of BzATP-induced intracellular ethidium bromide uptake at 10 uM after 2 hrs by fluorescence assay
Format: cell-based
Settings: not given

Row | inhibition | Structure (SMILES)
20 | inactive | O=C1NC(=O)[C@H](Cc2ccc(OS(=O)(=O)c3cccc4cnccc34)cc2)N1
21 | 48% | O=C1NC(=O)N(C2CCN(C(=O)C34CC5CC(CC(C5)C3)C4)CC2)C1c1ccc(OS(=O)(=O)c2cccc3cnccc23)cc1 (racemic)
22 | inactive | O=C1NC(=O)N(C2CCNCC2)C1Cc1ccc(OS(=O)(=O)c2cccc3cnccc23)cc1 (racemic)
23 | inactive | O=C1NC(=O)N(CC2CCNCC2)C1Cc1ccc(OS(=O)(=O)c2cccc3cnccc23)cc1 (racemic)

Molecular target: T1, P2X purinoceptor 7
Assay: Antagonist activity at P2X7 receptor in LPS/IFN-gamma-differentiated human THP1 cells assessed as inhibition of BzATP-induced IL-1beta release preincubated for 30 mins followed by BzATP induction measured after 30 mins by ELISA
Format: cell-based, THP-1
Settings: not given
How it was run: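 Human THP-1 monocytes, LPS-primed, stimulated with BzATP; IL-1β release measured by ELISA. Active compounds were screened at 1 µM, and full concentration-response curves were run to obtain IC50.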

Row | Structure (SMILES) | IC50
24 | CN([C@@H](Cc1ccc(OS(=O)(=O)c2cccc3cnccc23)cc1)C(=O)N1CCN(c2ccccc2)CC1)S(=O)(=O)c1cccc2cnccc12 | 143 nM
25 | O=C1NC(=O)N(C2CCN(C(=O)CC34CC5CC(CC(C5)C3)C4)CC2)C1Cc1ccc(OS(=O)(=O)c2cccc3cnccc23)cc1 (racemic) | 15 nM
26 | O=C1NC(=O)N(C2CCN(C(=O)C34CC5CC(CC(Br)(C5)C3)C4)CC2)C1Cc1ccc(OS(=O)(=O)c2cccc3cnccc23)cc1 (racemic) | 27 nM
27 | CC12CC3CC(C)(C1)CC(C(=O)N1CCC(N4C(=O)NC(=O)C4Cc4ccc(OS(=O)(=O)c5cccc6cnccc56)cc4)CC1)(C3)C2 (racemic) | 81 nM
28 | O=C1NC(=O)N(C2CCN(C(=O)C34CC5CC(CC3C5)C4)CC2)C1Cc1ccc(OS(=O)(=O)c2cccc3cnccc23)cc1 (racemic) | 49 nM
29 | O=C1NC(=O)N(C2CCN(C(=O)CC3CC4CCC3C4)CC2)C1Cc1ccc(OS(=O)(=O)c2cccc3cnccc23)cc1 (racemic) | 29 nM

Next, values leading:

Row | IC50 | Structure (SMILES)
30 | 313 nM | O=C1NC(=O)N(C2CCN(C(=O)c3cccc(Cl)c3)CC2)C1Cc1ccc(OS(=O)(=O)c2cccc3cnccc23)cc1 (racemic)
31 | 192 nM | O=C1NC(=O)N(C2CCN(C(=O)c3ccc(Cl)cc3)CC2)C1Cc1ccc(OS(=O)(=O)c2cccc3cnccc23)cc1 (racemic)
32 | 81 nM | O=C1NC(=O)N(C2CCN(C(=O)c3ccc(F)c(F)c3)CC2)C1Cc1ccc(OS(=O)(=O)c2cccc3cnccc23)cc1 (racemic)
33 | 72 nM | O=C1NC(=O)N(C2CCN(C(=O)c3ccc(Cl)c(Cl)c3)CC2)C1Cc1ccc(OS(=O)(=O)c2cccc3cnccc23)cc1 (racemic)
34 | 253 nM | O=C1NC(=O)N(C2CCN(C(=O)c3ccc(Cl)cc3F)CC2)C1Cc1ccc(OS(=O)(=O)c2cccc3cnccc23)cc1 (racemic)
35 | 9 nM | O=C1NC(=O)N(C2CCN(C(=O)c3ccc(Cl)c(C(F)(F)F)c3)CC2)C1Cc1ccc(OS(=O)(=O)c2cccc3cnccc23)cc1 (single isomer, unassigned; (-))
36 | 98 nM | O=C1NC(=O)N(C2CCN(C(=O)c3ccc(Cl)c(C(F)(F)F)c3)CC2)C1Cc1ccc(OS(=O)(=O)c2cccc3cnccc23)cc1 (stereo in doubt; (+)-21w)

Molecular target: T2, P2X purinoceptor 7 (Homo sapiens)
Assay: Antagonist activity at P2X7 receptor in LPS/IFN-gamma-differentiated human THP1 cells assessed as inhibition of BzATP-induced IL-1beta release at 1 uM preincubated for 30 mins followed by BzATP induction measured after 30 mins by ELISA relative to control
Format: cell-based
Settings: THP-1
How it was run: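 LPS-primed THP-1 human monocytes were stimulated with BzATP, and IL-1β release was measured by ELISA. Test compound was given at a single concentration of 1 µM, and results are expressed as percent inhibition of BzATP-induced IL-1β release.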

Row | inhibition | Structure (SMILES)
37 | > 95% | O=C1NC(=O)N(C2CCN(C(=O)CC34CC5CC(CC(C5)C3)C4)CC2)C1Cc1ccc(OS(=O)(=O)c2cccc3cnccc23)cc1 (racemic)
38 | > 95% | O=C1NC(=O)N(C2CCN(C(=O)C34CC5CC(CC(Br)(C5)C3)C4)CC2)C1Cc1ccc(OS(=O)(=O)c2cccc3cnccc23)cc1 (racemic)
39 | > 95% | O=C1NC(=O)N(C2CCN(C(=O)C34CC5CC(CC3C5)C4)CC2)C1Cc1ccc(OS(=O)(=O)c2cccc3cnccc23)cc1 (racemic)
40 | > 95% | O=C1NC(=O)N(C2CCN(C(=O)CC3CC4CCC3C4)CC2)C1Cc1ccc(OS(=O)(=O)c2cccc3cnccc23)cc1 (racemic)
41 | 52% | COc1ccc(C(=O)N2CCC(N3C(=O)NC(=O)C3Cc3ccc(OS(=O)(=O)c4cccc5cnccc45)cc3)CC2)cc1OC (racemic)
42 | 68% | O=C1NC(=O)N(C2CCN(C(=O)c3ccccc3Cl)CC2)C1Cc1ccc(OS(=O)(=O)c2cccc3cnccc23)cc1 (racemic)

From ChEMBL document CHEMBL3414458, “Discovery of novel 2,5-dioxoimidazolidine-based P2X(7) receptor antagonists as constrained analogues of KN62” (J Med Chem, 2015)
